What was measured:
NIH3T3 = test: Antiproliferative activity against mouse 3T3 cells expressing human CSF1R after 72 hrs by Celltiter assay; assay type: functional
Summary of the method: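 3T3 cells engineered with human full-length CSF-1R, seeded in phenol red-free DMEM with 0.05% BSA and incubated overnight. Treated with DMEM containing 80 ng/ml M-CSF plus insulin, transferrin and selenium at multiple compound concentrations. […] Growth read by MTS-type CellTiter 96 Aqueous One after 72 h.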

[1] = molecular target: Macrophage colony-stimulating factor 1 receptor (Homo sapiens, UniProt P07333); test: Inhibition of CSF1R
[2] = Bioavailability in rat at 3 mg/kg, iv and 10 mg/kg, po; assay type: ADME, organism-based; details: in vivo
[3] = Half life in rat at 3 mg/kg, iv and 10 mg/kg, po; assay type: ADME, organism-based; details: in vivo
[4] = Volume of distribution at steady state in rat at 3 mg/kg, iv and 10 mg/kg, po; assay type: ADME, organism-based; details: in vivo, read-out: Vdss
[5] = Clearance in rat at 3 mg/kg, iv and 10 mg/kg, po; assay type: ADME, organism-based; details: in vivo
Mus musculus [6] = test: Inhibition of phosphorylated CSF1R level in 3T3/CSF1R mutant cells xenografted nude mouse at 50 mg/kg, po after 6 hrs by ELISA; assay type: functional
Summary of the method: (§1)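 3T3 cells expressing constitutively active human mutant full-length CSF-1R (301–969) were implanted subcutaneously at 5 × 10⁶ cells in female nude mice and grown to tumors >250 mm³. After dosing, tumors were assayed for pCSF-1R by ELISA, and plasma was sampled for drug levels.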

Mus musculus [7] = test: Inhibition of phosphorylated CSF1R level in 3T3/CSF1R mutant cells xenografted nude mouse at 50 mg/kg, po after 2 hrs by ELISA; assay type: functional; summary of the method: as §1

Sequence of Macrophage colony-stimulating factor 1 receptor (P07333 whole entry): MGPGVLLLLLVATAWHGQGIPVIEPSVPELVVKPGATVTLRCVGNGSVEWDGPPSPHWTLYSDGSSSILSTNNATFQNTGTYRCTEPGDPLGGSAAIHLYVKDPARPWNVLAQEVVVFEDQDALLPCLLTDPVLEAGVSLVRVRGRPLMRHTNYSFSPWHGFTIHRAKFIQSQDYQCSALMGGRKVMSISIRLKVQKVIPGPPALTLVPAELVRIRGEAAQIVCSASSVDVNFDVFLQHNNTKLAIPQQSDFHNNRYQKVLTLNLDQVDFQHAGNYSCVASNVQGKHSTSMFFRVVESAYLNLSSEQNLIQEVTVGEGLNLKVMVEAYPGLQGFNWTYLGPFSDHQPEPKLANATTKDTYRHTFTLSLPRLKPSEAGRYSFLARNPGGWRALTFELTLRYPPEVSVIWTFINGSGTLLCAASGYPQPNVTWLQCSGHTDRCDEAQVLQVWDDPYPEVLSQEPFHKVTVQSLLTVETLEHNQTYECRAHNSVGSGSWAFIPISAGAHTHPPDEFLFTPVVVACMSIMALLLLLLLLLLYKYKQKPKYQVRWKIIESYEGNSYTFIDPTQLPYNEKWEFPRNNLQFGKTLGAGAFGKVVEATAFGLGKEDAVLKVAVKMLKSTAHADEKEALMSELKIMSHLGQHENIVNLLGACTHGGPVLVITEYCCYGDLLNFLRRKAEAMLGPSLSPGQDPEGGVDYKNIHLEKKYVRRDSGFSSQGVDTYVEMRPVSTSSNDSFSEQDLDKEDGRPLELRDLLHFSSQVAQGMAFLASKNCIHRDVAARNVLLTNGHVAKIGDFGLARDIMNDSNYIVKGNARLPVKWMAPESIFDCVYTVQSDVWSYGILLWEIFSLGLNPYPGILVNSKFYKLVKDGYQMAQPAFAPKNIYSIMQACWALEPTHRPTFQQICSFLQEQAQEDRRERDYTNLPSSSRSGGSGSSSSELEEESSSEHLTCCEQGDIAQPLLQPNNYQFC

Compound | Activity (NIH3T3) [µM] | IC50 [1] [nM] | bioavailability [2] [%] | half-life [3] [min] | Vd [4] [L/kg] | clearance [5] [mL/min/kg] | inhibition in vivo at 50 mg/kg (Mus musculus [6]) [%] | inhibition in vivo at 50 mg/kg (Mus musculus [7]) [%]
O=C(Nc1ccc(Cl)c(C(=O)Nc2cccnc2)c1)c1ccc(Cl)c(Cl)c1 | 0.09 | 3 |  |  |  |  |  | 
Cc1ccc(C(=O)Nc2cccc(C(F)(F)F)c2)cc1NC(=O)c1cccnc1 | 1.34 | 32 |  |  |  |  |  | 
O=C(Nc1ccc(Cl)c(C(=O)Nc2cncs2)c1)c1cccc(Cl)c1 | 0.52 | 5 | 20 | 30 | 1.8 | 54 |  | 
O=C(Nc1ccc(Cl)c(C(=O)Nc2cccnc2)c1)c1cccc(F)c1 | 1.64 | 25 |  |  |  |  |  | 
CC(C)c1ncc(NC(=O)c2cc(NC(=O)c3cccc(C(F)(F)F)c3)ccc2Cl)s1 | 0.15 | 13 | 65 | 60 | 2.2 | 37 |  | 
Cc1ccc(NC(=O)c2cccc(N(C)S(C)(=O)=O)c2)cc1NC(=O)c1ccc2ncccc2c1 |  | 89 |  |  |  |  |  | 
Cc1cccc(C(=O)Nc2ccc(Cl)c(C(=O)Nc3cccnc3)c2)c1 | 0.24 | 10 | 28 | 48 | 1.3 | 30 |  | 
Cc1cc(C)cc(C(=O)Nc2ccc(Cl)c(C(=O)Nc3cnc(C(C)C)s3)c2)c1 | 0.11 | 31 |  |  |  |  |  | 
Cc1ncc(NC(=O)c2cc(NC(=O)c3cccc(Cl)c3)ccc2Cl)s1 | 0.18 | 4 | 43 | 54 | 0.9 | 12 |  | 
Cc1ccc(NC(=O)c2cccc(C(F)(F)F)c2)cc1C(=O)Nc1cccnc1 | 0.23 | 37 | 40 | 60 | 1 | 16 |  | 
Cc1ccc(C(=O)Nc2cccc(C(F)(F)F)c2)cc1C(=O)Nc1cccnc1 |  | 6900 |  |  |  |  |  | 
Cc1cc(C)cc(C(=O)Nc2ccc(Cl)c(C(=O)Nc3cnc(C)s3)c2)c1 | 0.06 | 6 | 27 | 78 | 1.2 | 14 | 60 | 90
O=C(Nc1ccc(Cl)c(C(=O)Nc2cccnc2)c1)c1cc(Cl)cc(Cl)c1 | 0.13 | 3 |  |  |  |  |  | 
Cc1ncc(NC(=O)c2cc(NC(=O)c3cc(F)cc(Cl)c3)ccc2Cl)s1 | 0.13 | 11 |  |  |  |  |  | 
Cc1ncc(NC(=O)c2cc(NC(=O)c3cccc(C(F)(F)F)c3)ccc2C)s1 | 0.11 | 10 |  |  |  |  |  | 
Cc1cc(C)cc(C(=O)Nc2ccc(Cl)c(C(=O)Nc3cccnc3)c2)c1 | 0.05 | 8 |  |  |  |  |  | 

— ChEMBL document CHEMBL1139407, “Pyridyl and thiazolyl bisamide CSF-1R inhibitors for the treatment of cancer” (Bioorg Med Chem Lett, 2008)
